Scp-1 inhibitor – inhibitors of human Scp-1 phosphatase. AID 493091. inhibition, % at 20 µM. Recombinant Scp1, phosphopeptide, malachite green phosphate absorbance. hit rate 0.88% among 340,000;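 active means inhibition above about 50% at 20 µM, limit read from the data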
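Test system: SCP-1 catalytic domain; Buffer or medium: Acidic Tris acetate buffer with magnesium and detergent; Also added: Phosphorylated 17-residue peptide substrate; Compound: single 20 µM dose, 1% DMSO; Schedule: enzyme reaction 45 min at room temperature, colour 5 min, stabilisation 30 min; Signal: Phosphate-binding colour reagent, absorbance read at 630 nm.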
STEP block – blocks human striatal-enriched tyrosine phosphatase. inhibition, % at 20 µM. P54829. recombinant STEP, OMFP fluorogenic substrate, fluorescence. hit rate 0.25% among 360,000;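 active means inhibition at 20 µM, scaled per plate between control wells, above about 37%, limit read from the data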
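material = STEP tyrosine phosphatase | reagent = fluorogenic phosphatase substrate OMFP at 25 µM final | doses = single compound dose of 20 µM, 1% DMSO final | schedule = 20 min reaction, room temperature, in the dark | measured by = fluorescence, 480/540 nm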
DNMT1 block – DNMT1 (human) enzyme inhibition; AID 588458; inhibition (reported as % activation of signal), % at 10 µM; DNMT1 molecular beacon, Hinp1I cleavage, fluorescence; hit rate 0.83% among 360,000; P26358; in the data active means inhibition above about 50%
LMPTP block – LMPTP (human) inhibition | inhibition, % at 20 µM | recombinant LMPTP-A, OMFP fluorogenic substrate, fluorescence intensity | AID 651560 | hit rate 0.22% among 360,000 | P24666;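 active means compounds that cut the enzyme signal by at least half of the control window in the single-dose screen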
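Assay system: LMPTP-A, protein tyrosine phosphatase of low molecular weight / Medium: pH 6.0 Bis-Tris buffer with DTT and Triton X-100 / Schedule: 50 min enzyme reaction at room temperature, protected from light / Measured by: endpoint fluorescence intensity from OMFP dephosphorylation / Read-out basis: % inhibition relative to no-enzyme and uninhibited control wells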
SUMO1 PPI mod – SUMO1-SIM interaction modulation; P63165; SUMO1 binding to a labelled peptide, TR-FRET, 1 h; inhibition, % at 20 µM; hit rate 0.33% among 360,000; AID 602429; in the data active means inhibition above about 37%
DNMT1 interf DR – beacon fluorescence artifact, dose response counter-screen. shares compounds with DNMT1 block. AID 602382. molecular beacon fluorescence, spectral interference counter-screen. 200 tested, under 10 active. IC50, µM; call rule not given here
DNMT1 inh conf – confirmation of human DNMT1 inhibitors; shares compounds with DNMT1 block; DNMT1 molecular beacon HinP1I cleavage, fluorescence; inhibition, % at 10 µM; hit rate 8% among 2,300; AID 602385;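 active means average inhibition of at least 30% in the single-concentration confirmation test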
DNMT1 interf – counter-screen for DNMT1 inhibitors: spectral interference; shares compounds with DNMT1 block; DNMT1 molecular beacon spectral interference counterscreen, fluorescence 485/520; activation (fluorescence interference), % at 10 µM; hit rate 1% among 2,300; AID 602387;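 active means activation of at least 30% at 10 µM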;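 further: DNMT1 catalytic domain with a HinP1I cleavage step and a FAM/dabcyl DNA beacon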
Hits are given with their value; – = inactive; · = not tested or not shown. This is a sample that favours compounds with a hit; in the whole collection about 1.7% have one here.

SMILES	Scp-1 inhibitor	STEP block	DNMT1 block	LMPTP block	SUMO1 PPI mod	DNMT1 inh conf	DNMT1 interf	others
CC(C)NC(=O)c1cc2c(-c3ccc(Cl)cc3)nn(C)c2s1	–	–	–	–	–	·	·
O=C(Nc1cccc(Cl)c1)c1nc[nH]c1C(=O)NCCCCNC(=O)c1[nH]cnc1C(=O)Nc1cccc(Cl)c1	–	–	53	–	–	–	–
O=C(CCN1CCc2ccccc21)c1ccc2c(c1)OCCO2	–	–	54	–	–	–	–
O=C(CCNS(=O)(=O)c1ccccc1C(F)(F)F)N1CCCCCCC1	–	–	52	–	–	–	–
CC(C)n1cc(/C=N/Nc2ccc(Cl)c(C(=O)O)c2)c2ccccc21	·	91	82	54	114	–	–
CC(C)[C@H](NC(=O)[C@H](Cc1ccccc1)n1c(=O)[nH]c2ccccc2c1=O)C(=O)N1CCC[C@@H]1C(=O)O	–	–	82	–	–	–	–
COc1ccc(N(CC(=O)NCC2CCCO2)S(=O)(=O)c2ccccc2)cc1OC (stereo not drawn)	–	–	–	–	–	·	·
CCN(CC)C(=O)COC(=O)c1cc(-c2ccco2)nc2ccccc12	82	–	73	–	–	–	–
c1coc(-c2nc3ccccc3nc2-c2ccco2)c1	–	–	103	–	–	–	–
CC1CN(C(=O)c2ccc(NS(=O)(=O)c3ccc(C(C)(C)C)cc3)cc2)CC(C)O1 (stereo not drawn)	–	–	–	–	–	·	·
CC(C)n1c(=S)[nH]c2scc(-c3cccs3)c2c1=O	–	–	79.6	–	–	–	–
C=CCc1cccc(C=Nc2c[nH]c(=O)[nH]c2=O)c1O	–	–	72	–	–	–	–
O=C(/C=C/c1ccco1)NC(=S)Nc1ccc(O)c(-c2nc3ccccc3s2)c1	–	–	67.3	–	–	–	–
O=C(N/N=C/c1ccc([N+](=O)[O-])o1)C(=O)Nc1ccc(C(=O)O)cc1	–	–	–	–	–	·	·
O=C(Nc1cccnc1Oc1ccc(Cl)cc1)c1cccc2ccccc12	–	–	–	–	–	·	·
Cc1c(NS(=O)(=O)c2cccc(C(=O)NCc3ccco3)c2)c(=O)n(-c2ccccc2)n1C	–	–	78	–	–	–	–
CC(=O)Nc1ccc(NC(=O)Cc2ccc(S(=O)(=O)N3CCCCC3)cc2)cc1	–	–	–	–	–	·	·
OC1CCCN(Cc2ccc3ccc4cccc5ccc2c3c45)C1 (stereo not drawn)	–	–	65	–	–	–	–
COc1ccc(Cl)cc1NC(=O)CCNS(=O)(=O)c1cccc2nonc12	–	–	–	–	–	·	·
CCOc1cc(NC(=O)c2ccco2)c(OCC)cc1NC(=O)COc1ccccc1C	–	–	65	–	–	–	–
O=C(N/N=C/c1ccco1)c1cccc(S(=O)(=O)Nc2ccccc2Cl)c1	–	–	56	–	–	–	–
CCCCN(C(=O)c1cccc(-n2cccc2)c1)c1c(N)n(CCC)c(=O)[nH]c1=O	70	–	62	–	–	–	–
CCn1cc(C(=O)NCC(C)C)c(=O)c2cc(F)c(N3CCN(C(=O)c4ccco4)CC3)cc21	–	–	–	–	–	·	·
O=C(NCC1CCCN(Cc2cccc(C(F)(F)F)c2)C1)c1ccc(F)cc1 (stereo not drawn)	–	–	132	–	–	–	–
C[C@H](CO)N1C[C@H](C)[C@@H](CN(C)C(=O)NC2CCCCC2)Oc2ccc(NS(=O)(=O)c3cn(C)cn3)cc2C1=O	–	–	–	–	–	·	·
SMILES	Scp-1 inhibitor	STEP block	DNMT1 block	LMPTP block	SUMO1 PPI mod	DNMT1 inh conf	DNMT1 interf	others
C#CCN1C(=O)S/C(=C\c2ccc(-c3ccc(Cl)c(C(=O)O)c3)o2)C1=O	–	–	–	–	–	·	·
Cc1cc[n+](CC(=O)c2ccc(NC(=O)c3ccccc3)cc2)c2ccccc12	–	–	53	–	–	–	–
C=C(C)C(=O)Nc1cccc(C2=NOC3(C2)C[C@H](C(N)=O)N(C(=O)CC)C3)c1 (stereo partly drawn)	64	–	99	–	62	55	–	DNMT1 interf DR=–
Cc1c(C)c2c(OCC(=O)Nc3cccnc3)cc3c(c2oc1=O)CCC(C)(C)O3	–	–	55.5	–	–	–	–
COc1ccc(CCN2CC(C(=O)OCC(=O)Nc3c(C)nn(-c4ccccc4)c3C)CC2=O)cc1OC (stereo not drawn)	–	–	85.9	–	–	–	–
Cc1ccc(C)c(N(Cc2cc3ccc(C)cc3[nH]c2=O)C(=O)c2ccco2)c1	–	–	141.9	–	–	–	–
O=C(NCc1ccco1)c1ccc(S(=O)(=O)N2CCCCC2)cc1	–	–	–	–	–	·	·
O=C1NC(=O)C2(N1)C(=O)c1cccc3cccc2c13 (stereo not drawn)	·	–	92	–	–	49	70
Cc1ccc(C)c(CNS(=O)(=O)c2c(C(=O)N3CCCC3)c(C)n(C)c2C)c1	–	–	–	–	–	·	·
COc1cc(OC)cc(C(=O)NCc2ccc3c(c2)OCO3)c1	–	–	–	–	–	·	·
O=C(C[n+]1cccc2ccccc21)c1ccc([N+](=O)[O-])cc1	–	–	–	–	–	·	·
COc1cc2c(cc1OC)[C@H](C)N(C(=O)NCc1ccccc1)CC2	–	–	–	–	–	·	·
CC(C)/C=C/C(=O)N1CCC(N2CCC(C(=O)NCC3CCCO3)CC2)CC1 (stereo not drawn)	·	–	50	–	–	–	–
CC(NCC(=O)Nc1cc(S(=O)(=O)N2CCOCC2)ccc1N1CCOCC1)c1ccco1 (stereo not drawn)	–	–	–	–	–	·	·
NC(=O)CC[C@H](NC(=O)c1ccc(F)cc1)C(=O)OCC(=O)Nc1c(F)c(F)c(F)c(F)c1F	–	–	–	–	–	·	·
COCCCN1C(=O)C(CC(=O)NCc2ccco2)CC(C(=O)N(C)C)=C1C (stereo not drawn)	·	–	–	–	–	·	·
COCCn1c(C)cc(C(=O)COC(=O)/C=C/c2c(C)nn(C3CCS(=O)(=O)C3)c2Cl)c1C (stereo not drawn)	–	–	–	–	–	·	·
c1ccc(COc2ccc(-c3cc4nc(NCCCn5ccnc5)ccn4n3)cc2)cc1	·	–	–	–	–	·	·
O=C1c2cccc3cccc(c23)C(=O)N1/N=C/c1ccc(O)cc1O	–	–	–	–	–	·	·
O=C(CCCN1C(=O)/C(=C/c2ccccc2)SC1=S)Nc1ccc(C(=O)O)c(O)c1	–	–	–	–	–	·	·
COc1ccc2nc(/C(C#N)=C\c3ccc(Oc4ccc([N+](=O)[O-])cn4)cc3)[nH]c2c1	–	–	57	–	–	–	–
Cc1ccc(S(=O)(=O)Cc2ccc(C(=O)OCc3ccccc3)cc2)cc1	–	–	–	–	–	·	·
CCC1(C)COC(C)(CC(=O)NNC(=O)Nc2ccccc2)OC1 (stereo not drawn)	–	–	81.5	–	–	–	–
Cc1ccc[n+](C2C(c3ccc([N+](=O)[O-])cc3)C(C#N)=C([S-])NC2(O)C2CC2)c1 (stereo not drawn)	–	–	–	–	–	·	·
O=S(=O)(c1cc(O)ccc1O)c1cccc2c(S(=O)(=O)c3cc(O)ccc3O)cccc12	69.0	83.7	95.4	74.6	58.1	83.2	–	DNMT1 interf DR=–

Source: PubChem (Sanford-Burnham Center for Chemical Genomics)
